Source: PubChem BioAssay (Sanford-Burnham Center for Chemical Genomics)
Only some compounds are listed: those with a hit (about 2.4% of all), similar ones and a draw of the others.
LMPTP inh: LMPTP (human) inhibition; P24666; recombinant LMPTP-A, OMFP fluorogenic substrate, fluorescence intensity; inhibition, % at 20 µM; 360,000 compounds, 0.22% hits;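 active means compounds that cut the enzyme signal by at least half of the control window in the single-dose screen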;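 further: plate controls were DMSO wells with enzyme plus substrate for no effect and substrate without enzyme for full effect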
Target sequence (P24666 whole entry, looked up): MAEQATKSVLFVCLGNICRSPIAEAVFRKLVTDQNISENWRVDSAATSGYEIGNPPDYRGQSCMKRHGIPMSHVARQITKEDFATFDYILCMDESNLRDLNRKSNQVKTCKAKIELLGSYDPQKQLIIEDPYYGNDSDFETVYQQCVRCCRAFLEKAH
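Test system: LMPTP-A phosphatase enzyme. Amount: LMPTP-A at 0.625 nM final in the reaction. Reagent: OMFP substrate, 400 µM final. Times: 50 min at room temperature. Signal: endpoint fluorescence intensity from OMFP dephosphorylation. Read-out basis: % inhibition. Benchmarks: no-enzyme and uninhibited controls.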
STEP inh: STEP (human) phosphatase inhibition; AID 588621; inhibition, % at 20 µM; recombinant STEP, OMFP fluorogenic substrate, fluorescence; 360,000 compounds, 0.25% hits; P54829;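 active means inhibition at 20 µM, scaled per plate between control wells, above about 37%, limit read from the data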;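 further: 0% = DMSO with enzyme and substrate and 100% = substrate only without enzyme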
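System: STEP (striatal-enriched tyrosine phosphatase) enzyme, cell-free; medium: Bis-Tris pH 6.0 buffer with DTT, detergent; dosing: 20 µM, 1% DMSO; times: reaction 20 min, ambient temperature; detection: fluorescence, 480/540 nm; read-out basis: normalized % inhibition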
DNMT1 block: blocks human DNA methyltransferase DNMT1; P26358; DNMT1 molecular beacon, Hinp1I cleavage, fluorescence; inhibition (reported as % activation of signal), % at 10 µM; 360,000 compounds, 0.83% hits; AID 588458; in the data active means inhibition above about 50%
Scp1 inh: inhibitors of human Scp-1 phosphatase; Q9GZU7; Recombinant Scp1, phosphopeptide, malachite green phosphate absorbance; 340,000 compounds, 0.88% hits; inhibition, % at 20 µM;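 active means inhibition above about 50% at 20 µM, limit read from the data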;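 further: plate controls were DMSO wells with enzyme for no effect and wells lacking enzyme for full effect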
Target sequence (Q9GZU7 76-261 limits assumed): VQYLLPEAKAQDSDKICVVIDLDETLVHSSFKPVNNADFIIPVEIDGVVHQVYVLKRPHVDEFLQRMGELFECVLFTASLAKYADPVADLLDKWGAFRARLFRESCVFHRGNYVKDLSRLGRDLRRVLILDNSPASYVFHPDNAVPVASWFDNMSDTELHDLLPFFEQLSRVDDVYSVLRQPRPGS
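Material: truncated SCP-1 phosphatase (76-261aa) / Buffer or medium: 50 mM Tris acetate pH 5.5, 0.005% Tween-20, 10 mM MgCl2 / Compound dosing: one concentration, 20 µM, with 1.0% DMSO / Incubation: 45 min room-temperature reaction, 5 min colour, 30 min stabiliser / Detection: colorimetric free-phosphate detection, absorbance 630 nm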
NadD inh: inhibitors of Staphylococcus aureus NadD; inhibition, % at 20 µM; AID 602399; 360,000 compounds, 0.78% hits; purified NadD enzyme, colorimetric absorbance read-out; in the data active means inhibition above about 26%
SUMO1-SIM PPI: alters human SUMO1 binding to SIM partners | SUMO1 binding to a labelled peptide, TR-FRET, 1 h | inhibition, % at 20 µM | 360,000 compounds, 0.33% hits; in the data active means inhibition above about 37%
Target sequence (P63165 whole entry, looked up): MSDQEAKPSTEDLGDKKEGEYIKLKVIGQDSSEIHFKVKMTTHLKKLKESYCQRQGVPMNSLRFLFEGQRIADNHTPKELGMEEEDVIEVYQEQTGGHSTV
An asterisk follows results filed as active; i = inactive; / = no result given; + = active, no number.

SMILES	LMPTP inh	STEP inh	DNMT1 block	Scp1 inh	NadD inh	SUMO1-SIM PPI
O=C(N/N=C/c1cccnc1)c1ccc(Cl)c(Cl)c1	-2	-1	0	-13	-6	-15
C#CCOCCOCCOCCNc1nc(N2CCN(C(=O)CCCCCCCCCCNC(=O)[C@H](CCCCN)n3cc(CCO)nn3)CC2)nc(N2CCN(C(=O)CCCCCCCCCCNC(=O)[C@H](CCCN=C(N)N)n3cc(C[C@@H](C)CC)nn3)CC2)n1	7	6	-53	29	44*	90*
CC1=C(C#N)c2nc(N)c(C#N)c(C)c2/C1=C\c1ccc(OCC(=O)O)c(Cl)c1	32	1	-1	3	4	37*
N#CC1=C2SCN(Cc3ccccc3)CN2C(=O)CC1c1cccs1 (centres undefined)	6	48*	-3	-1	1	3
O=C(Nc1nnc(CCc2ccccc2)s1)c1ccccc1	-1	-1	2	6	-5	5
C[n+]1ccccc1/C=C/c1ccccc1Cl	-3	-2	1	98*	15	-7
COc1ccc(-c2[nH]ncc2CN2CCC(O)(c3ccc(Cl)cc3)CC2)cc1	0	-1	0	-4	-3	3
Nc1cccc2[nH]c(C(F)(F)F)nc12	-4	3	-12	-4	22	68*
Cn1c(SCC(=O)NC2CCCCC2)nnc1-c1cccc(N)c1	-1	3	-1	-5	-2	41*
CCc1oc(C(=O)O)cc1COC	-2	0	43	66*	-2	-1
CCCC1c2ccsc2CCN1C(=S)NC (centres undefined)	-1	2	3	-6	-8	3
O=C1C2C3C=CC(C3)C2C(=O)N1CCCCN1C(=O)C2C3C=CC(C3)C2C1=O (centres undefined)	0	-2	-12	-10	3	-3
Cc1cc(=O)oc2cc(OCC(=O)c3ccc4c(c3)NC(=O)CO4)ccc12	39	2	16	3	3	42*
Cc1cc(C)c(Nc2cc(S(=O)(=O)O)c(N)c3c2C(=O)c2ccccc2C3=O)c(C)c1	33	2	80*	27	30*	74*
COc1ccc(/C=N/NC(=O)CCN2CCN(c3ccccc3)CC2)c(OC)c1OC	0	3	-1	-7	-1	-2
COc1ccc(S(=O)(=O)NCC(=O)NCCc2ccc(OC)c(OC)c2)cc1	0	-2	-2	-11	-7	-3
CC(=Cc1ccccc1)C=C1SC(=S)N(CCCC(=O)Nc2ccc(C(=O)O)c(O)c2)C1=O	45	6	71*	/	19	-1
O=C(Nc1ccc(C(F)(F)F)cc1)c1ccc(NC(=O)C2CCCO2)cc1 (centres undefined)	40	52*	9	33	0	18
CCOC(=O)Cc1csc(NC(=O)c2csc(C)c2)n1	-1	-1	-3	-3	-3	1
Cc1nc(NC(=O)c2ccccc2)sc1-c1csc(NCc2ccco2)n1	1	2	-22	2	47*	15
O=c1cc(-c2ccc(O)cc2)oc2c(O)c(O)c(O)c(O)c12	41	2	4	69*	1	-3
CCCCN1C(=O)/C(=C/C=C2\Oc3ccccc3N2CC)SC1=S	8	-42	20	-4	7	-28
Cc1ccc(C(NC(=O)NCCCN2CCOCC2)=C(Cl)Cl)cc1F	-9	-2	0	1	-5	4
CCN(CC)CCNC(=O)Cc1c(C(=O)O)n(CC)c2ccccc12	-5	-3	6	2	7	18
COc1ccc(N2CCN(C(=O)c3ccc4nc(N5CCCCC5)sc4c3)CC2)cc1	2	3	-2	-12	4	5
SMILES	LMPTP inh	STEP inh	DNMT1 block	Scp1 inh	NadD inh	SUMO1-SIM PPI
O=C(N/N=C/c1ccccc1O)c1cccc(C(F)(F)F)c1	20	5	3	53*	-3	4
COC(=O)c1ccc(CNC(=O)c2ccc(S(=O)(=O)N3CCCC(C)C3)cc2)cc1 (centres undefined)	0	3	50*	-8	5	0
COc1cc(C2C(C#N)=C(N)Oc3cc(C)oc(=O)c32)cc(OC)c1OC (centres undefined)	-1	0	-1	-17	4	10
CCOC(=O)CCSCC(=O)Nc1nnc(C)s1	-2	2	1	-4	-8	0
CC(=O)OC(C(=O)n1nc(C)cc1C)c1ccccc1 (centres undefined)	-1	-3	1	-4	1	8
CN1C(=O)/C(=C/c2ccc(-c3ccccc3[N+](=O)[O-])o2)SC1=Nc1ccc(Cl)c(C(=O)O)c1	2	9	-10	3	19	39*
COc1ccccc1C(=O)OCc1cc(=O)n2ccsc2n1	10	-1	22	16	2	-2
COc1ccc(OCCOc2ccc(/C=C3\C(=N)N4N=C(C)SC4=NC3=O)cc2)cc1	0	2	10	10	68*	5
CCOC(=O)[C@]12CCC=C1N(Cc1ccccc1)C(=O)[C@H](CC(=O)NCc1ccc(OC)c(OC)c1)C2	-1	/	/	/	2	4
C=CCn1c(=NC(=O)c2cccs2)sc2cccc(OC)c21	4	0	-1	-20	-3	-3
Clc1cccc(Cl)c1Cn1cnc(=NCc2ccco2)c2[nH]cnc21	84*	4	1	6	-7	2
Cc1ccc(S(=O)(=O)N=Nc2c(O)[nH]c3ccccc23)cc1	0	0	-3	-1	-1	-14
CCCCn1nnnc1C(c1cc2ccccc2o1)N1CCN(c2cc(C)nc3ccccc23)CC1 (centres undefined)	78*	/	/	/	13	2
CCc1ccc(Nc2n[n+](-c3ccccc3)c(-c3c(Cl)cccc3Cl)s2)cc1	71*	3	0	20	8	-34
Cc1ccc(-n2ncc3c2CCCC3NC(=O)c2ccoc2)cc1C (centres undefined)	1	-1	-2	-5	1	5
N#Cc1c(Sc2ncc(C(F)(F)F)cc2Cl)nsc1C/C=N\OCc1ccccc1Br	-1	0	-12	-13	46*	-4
CC(=O)Nc1ccc(-c2nc3cc(Cl)ccc3o2)cc1	19	4	-6	62*	-4	13
Oc1c(N=Nc2nn[nH]n2)ccc2ccccc12	9	3	36	/	15	50*
O=C(COC(=O)c1ccco1)Nc1ccc2[nH]c(=O)[nH]c2c1	0	-3	1	-5	6	51*
NCCCC[C@@H]1NC(=O)[C@H](CCC(=O)O)NC(=O)c2cc([N+](=O)[O-])cc(I)c2SC[C@@H](C(=O)NCC(N)=O)NC1=O	-1	-1	17	8	-1	-33
O=C(N=Nc1c(O)[nH]c2ccc(F)cc12)c1ccc(NS(=O)(=O)c2cccs2)cc1	53*	2	48	-10	39*	-4
